Source: PubChem BioAssay
In the library only some 1.2% were active in any assay of this set; here they are far more common.
RanGTP-Impb inh: disruptors of Ran-importin-beta complex formation – biochemical, FRET, CFP-Ran, YFP-importin-beta, homogeneous, primary screen. 300,000 tested, 1.1% active. cell-free CFP-Ran/YFP-importin-beta FRET ratio. inhibition, % (test concentration not listed);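 active means more than half of the replicate wells show a fall in the fluorescence ratio signal beyond about 16%, limit read from the data, passing the limit was not always enough; inconclusive means exactly half of the replicate wells pass the set limit; inactive means fewer than half of replicates pass the limit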;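 further: 0% = DMSO wells and 100% = Ran loaded with GDP instead of GTP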
Runt-SMMHC FRET: blocks binding of human RUNX1 Runt domain to CBFb-SMMHC. inhibition, % at 20 µM. Cerulean-Runt/Venus-CBFb-SMMHC FRET ratio 530/480, 1 h. AID 1434. 220,000 tested, 0.74% active;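 active means mean inhibition across duplicate retests at 20 µM reaching about 50%, limit read from the data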;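 further: 0% = DMSO wells and 100% = wells with excess untagged CBFb-SMMHC; inhibitors lower the FRET ratio by blocking Runt binding to CBFb-SMMHC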
Target sequence (Q01196 whole entry, looked up, the tested form may be a part): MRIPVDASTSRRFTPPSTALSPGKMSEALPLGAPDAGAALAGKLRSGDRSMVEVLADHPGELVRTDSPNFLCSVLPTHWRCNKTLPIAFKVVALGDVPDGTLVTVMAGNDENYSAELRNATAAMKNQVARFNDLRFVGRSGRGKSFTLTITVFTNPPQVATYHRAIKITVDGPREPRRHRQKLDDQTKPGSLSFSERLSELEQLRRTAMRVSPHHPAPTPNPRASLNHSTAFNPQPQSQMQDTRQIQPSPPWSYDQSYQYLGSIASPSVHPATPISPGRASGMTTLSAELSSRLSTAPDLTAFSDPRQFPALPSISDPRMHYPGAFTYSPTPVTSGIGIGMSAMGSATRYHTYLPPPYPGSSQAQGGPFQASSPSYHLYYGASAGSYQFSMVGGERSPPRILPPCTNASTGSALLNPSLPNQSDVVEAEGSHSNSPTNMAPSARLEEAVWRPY
Target sequence (Q13951 whole entry, looked up, the tested form may be a part): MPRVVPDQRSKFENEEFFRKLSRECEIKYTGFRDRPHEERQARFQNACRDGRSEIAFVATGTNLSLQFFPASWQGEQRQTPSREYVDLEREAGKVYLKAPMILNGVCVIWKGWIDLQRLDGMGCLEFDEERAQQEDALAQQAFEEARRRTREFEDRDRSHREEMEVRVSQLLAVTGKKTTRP
CaV13 FRET inh: Disruptors of the CACNA1D IQ motif to Ca2+-dependent inactivation inhibitor domain association, primary screening, Förster resonance energy transfer in intact living … | HEK cells, CFP/YFP FRET ICDI-IQ, plate reader, 10 min; percent FRET-ratio fall versus neutral wells | inhibition, % at 12.3 µM | 340,000 tested, 0.098% active;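 active means mean replicate inhibition of at least 30% and at least 1% of replicates passing that level; inconclusive means only one of the two criteria is met; inactive means neither criterion is met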;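 further: 0% = median of the neutral control wells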
Runt-CBFb FRET: inhibitors of human RUNX1 Runt domain binding to CBFb; Q01196+Q13951; Cerulean-Runt/Venus-CBFb FRET ratio 530/480, 1 h; inhibition, % at 20 µM; 220,000 tested, 0.46% active; AID 1496;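 active means inhibition over about 50% at 20 µM in the single-dose screen, limit read from the data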;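 further: 0% = DMSO wells and 100% = excess unlabeled CBFb competitor control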
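Reagent – Venus-CBFb binding partner, 100 nM · Assay system – Cerulean-tagged RUNX1 Runt domain (FRET donor) fusion protein · Input – 100 nM per protein · Incubation – two 1 h room-temperature incubations shielded from light · Measured by – FRET fluorescence · Medium – Tris buffer pH 7.5 with salts and BSA · Benchmarks – unlabeled CBFb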
The depositor's hits bear a star; ? = inconclusive; nt = no result shown.

SMILES	RanGTP-Impb inh	Runt-SMMHC FRET	CaV13 FRET inh	Runt-CBFb FRET
CCC1(C)Cc2ccccc2-c2nc(NCCCO)[nH]c(=O)c21 (centres undefined)	1	-2	-3	1
CCC1=C(OC(=O)N(CC)CC)N2C(=O)OC(=NCCc3c[nH]c4ccccc34)[C@]2(Cc2ccccc2)[C@H]2C1=CC[C@H]1C(=O)N(C)C(=O)[C@H]12	-1	1	-4	0
COCCn1c(=N)c(C(=O)NCCc2ccc(OC)cc2)cc2c(=O)n3cccc(C)c3nc21	78*	114*	-2	108*
CCCCn1c(NC(=O)CC)c(C#N)c2nc3ccccc3nc21	5	11	-3	4
CCCC1NC(C(=O)O)Cc2c1[nH]c1ccccc21 (centres undefined)	11	nt	-18	nt
O=C(COc1ccc(Cl)cc1)NNC(=O)c1ccc(=O)[nH]c1	nt	nt	-6	nt
O=c1cc2oc3cc(O)c(O)cc3c(-c3ccccc3[N+](=O)[O-])c-2cc1O	18*	nt	-6	nt
CC(=O)N1CCc2c(sc(NC(=O)Cc3ccc(F)cc3)c2C(N)=O)C1	8	nt	-7	nt
CCCCC(=O)Nc1sc2c(c1-c1nc3ccccc3s1)CCN(C(C)=O)C2	nt	-2	nt	2
COc1cc(C(=O)O)nc2ccc([N+](=O)[O-])cc12	1	17	3	26
Cc1ccc2nc(N3CCN(C(=O)CCCC(=O)O)CC3)nc(-c3ccccc3)c2c1	17*	nt	-6	nt
CCCCC(=O)Nc1cccc(NC(=O)c2ccc(Br)o2)c1	38*	0	-9	0
CCn1c(=O)cc(OCC(=O)N2CCN(c3cccc(C(F)(F)F)c3)CC2)c2ccccc21	30*	-6	-5	-5
O=C(CC(C(=O)O)c1c[nH]c2ccccc12)c1ccccc1 (centres undefined)	42*	3	-5	1
Cc1cc(NC(=O)Cc2c(C)[nH]c3ccccc23)ccc1Oc1cccnc1	nt	nt	-2	nt
Cc1ccccc1Nc1cc2ccccc2c(=O)[nH]1	17*	-32	nt	-3
COc1ccccc1N1CCN(C2CCC(C)CC2)CC1 (centres undefined)	3	nt	50*	nt
CC(C)CC1NC(=O)c2cc(Cl)ccc2-n2c1nc1cc(F)ccc1c2=O (centres undefined)	nt	nt	-11	nt
C=CCn1cc(-c2ccccc2)cc(C#N)c1=O	-7	6	nt	2
COC(=O)c1cc(C(=O)OCC(=O)N(C)c2ccccc2)cc([N+](=O)[O-])c1	-3	nt	-2	nt
C=C(C)CNC(=S)N/N=C/c1ccco1	7	2	0	4
CCN(CC)CCCNC(=O)C1CCC(=O)N(c2ccc(OC)cc2)C1c1ccc(F)cc1 (centres undefined)	54*	-10	-5	-2
O=C(O)c1cccc(S(=O)(=O)Nc2ccc3[nH]c(=O)[nH]c3c2)c1	16*	-16	-6	-2
O=C1C2C3CCC(O3)C2C(=O)N1c1cccc(O)c1 (centres undefined)	33*	nt	-4	nt
CCOC(=O)c1cnc2ncnn2c1N	-4	3	4	3
SMILES	RanGTP-Impb inh	Runt-SMMHC FRET	CaV13 FRET inh	Runt-CBFb FRET
COC(=O)C(C(=O)Nc1nc2ccccc2s1)C1CCCC1 (centres undefined)	-2	0	-4	-1
Cc1ccc(-c2nc3cc(C)ccc3o2)cc1	2	-3	nt	0
O=C(O)C1=CC[C@@H](c2ccc(Cl)cc2)N(S(=O)(=O)c2ccc(Cl)cc2)[C@H]1c1ccc(F)cc1	nt	nt	39*	nt
CC1(C)NC(=O)N(CCC(=O)Nc2ccc(C(C)(C)C)cc2)C1=O	nt	nt	-13	nt
Fc1cccc(CN2CCN(Cc3nc(CCc4ccccc4)no3)CC2)c1	3	2	-3	-2
Clc1ccc(-c2nc(N3CCCCC3)nc3ccccc23)cc1	25*	88*	-5	5
Cc1ccc(S(=O)(=O)c2cc3ccccc3oc2=O)cc1	?	-26	-5	-6
N#C/C(=C\c1cn(Cc2ccccc2)c2ccccc12)C(=O)NCc1ccco1	-1	-22	-9	-11
COc1ccc(-c2ccc(-c3noc(-c4cccs4)n3)c(OC)n2)cc1	30*	-68	nt	10
CCC(OCC(O)CN1CCN(CCN2C(=O)c3cccc4cccc(c34)C2=O)CC1)c1ccccc1 (centres undefined)	30*	-4	-5	-6
O=C(Nc1ccc(-c2nc3ccccc3o2)cc1)c1ccc2c(c1)OCO2	0	0	-8	1
